The results in this text go back to ChEMBL document CHEMBL4346661, “Design, synthesis and evaluation of novel diaryl-1,5-diazoles derivatives bearing morpholine as potent dual COX-2/5-LOX inhibitors and antitumor agents” (Eur J Med Chem, 2019).

Bounds are passed on as bounds.

One experiment has as its system A549. Kind of experiment: Antiproliferative activity against human A549 cells incubated for 48 hrs by MTT assay. It is filed as functional, cell-based. The following applies: A549, 48 h. The procedure, abridged: (§1)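 MTT assay on F10 (murine melanoma), HeLa, A549, MCF-7 and 293T (human renal epithelium) cells. IC50 given as mean ± SD of three independent experiments.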

Experiment [1] can be described thus: Inhibition of 5-LOX assessed as calcium ionophore A23187-stimulated LTB4 production preincubated for 30 mins followed by calcium ionophore A23187 addition and measured after 30 mins by ELISA.
Experiment [2] has as its target T1, Prostaglandin G/H synthase 2 (Homo sapiens, UniProt P35354).
T1 sequence (P35354 whole entry): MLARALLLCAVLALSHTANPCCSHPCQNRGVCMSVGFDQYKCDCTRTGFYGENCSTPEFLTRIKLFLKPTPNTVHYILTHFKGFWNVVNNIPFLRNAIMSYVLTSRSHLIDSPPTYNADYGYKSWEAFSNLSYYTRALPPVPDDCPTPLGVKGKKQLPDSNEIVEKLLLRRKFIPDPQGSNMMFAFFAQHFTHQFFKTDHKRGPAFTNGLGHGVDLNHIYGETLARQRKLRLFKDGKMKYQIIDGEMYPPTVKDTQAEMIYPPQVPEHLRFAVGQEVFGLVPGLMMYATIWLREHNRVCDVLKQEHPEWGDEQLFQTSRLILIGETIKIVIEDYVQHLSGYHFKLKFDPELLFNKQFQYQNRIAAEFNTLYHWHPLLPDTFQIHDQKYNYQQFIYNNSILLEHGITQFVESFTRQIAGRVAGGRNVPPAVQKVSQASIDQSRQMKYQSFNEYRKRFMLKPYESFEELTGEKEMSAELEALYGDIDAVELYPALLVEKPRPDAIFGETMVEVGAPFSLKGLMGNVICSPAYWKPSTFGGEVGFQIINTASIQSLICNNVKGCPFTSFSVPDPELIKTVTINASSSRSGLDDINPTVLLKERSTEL
Kind of experiment: Inhibition of COX2 (unknown origin) using arachidonic acid as substrate incubated for 10 mins by Ellman's reagent based COX-1/COX-2 ELISA assay.

The test system of the next experiment is HeLa. Kind of experiment: Antiproliferative activity against human HeLa cells incubated for 48 hrs by MTT assay. It is filed as functional, cell-based. The procedure, abridged:
as §1

For a further experiment, the system named is MCF7. Kind of experiment: Antiproliferative activity against human MCF7 cells incubated for 48 hrs by MTT assay. The format is functional, cell-based. The following applies: MCF7, 48 h. In a few lines:
as §1

A further experiment concerns HEK-293T. Kind of experiment: Antiproliferative activity against human 293T cells incubated for 48 hrs by MTT assay. It is filed as cell-based. In a few lines: as §1
In the next experiment the test system is B16-F10. Kind of experiment: Antiproliferative activity against mouse B16F10 cells incubated for 48 hrs by MTT assay. It is filed as functional, cell-based. To be noted: B16-F10, 48 h. The procedure, abridged: as §1

On to `Cc1ccc(-c2cc(C(=O)N3CCOCC3)nn2-c2ccc(S(N)(=O)=O)cc2)cc1`, for which the IC50 was 22.8 µM in the experiment with A549; 1.24 µM in experiment [1]; 0.93 µM in experiment [2]; more than 100 µM with HeLa; 17.9 µM with MCF7; 190 µM with HEK-293T. This molecule also registered an IC50 in the experiment with B16-F10 of 21.4 µM.

Turning to `NS(=O)(=O)c1ccc(-n2nc(C(=O)NCCN3CCOCC3)cc2-c2ccccc2)cc1`, the IC50 in the experiment with A549 was more than 100 µM; in experiment [1], 0.96 µM; in experiment [2], 0.64 µM; in the experiment on HeLa, 21.8 µM; with MCF7, 39.2 µM; with HEK-293T it was 151 µM. In the experiment on B16-F10, this molecule yielded an IC50 of 30.8 µM.

In the case of `COc1cccc(-c2cc(C(=O)N3CCOCC3)nn2-c2ccc(S(N)(=O)=O)cc2)c1`, the IC50 with A549 is more than 100 µM; in experiment [1], 0.96 µM; in experiment [2], 2.25 µM; with HeLa, more than 100 µM; with MCF7, 26 µM; with HEK-293T, 134 µM. In addition, in the experiment with B16-F10, the IC50 turned out to be 29.2 µM.

For `NS(=O)(=O)c1ccc(-n2nc(C(=O)NCCN3CCOCC3)cc2-c2ccc(F)cc2)cc1`, the IC50 in the experiment on A549 is more than 100 µM; in experiment [1] it was 1.01 µM; in experiment [2] it was 0.16 µM; with HeLa it was more than 100 µM; in the experiment on MCF7, 15.8 µM; with HEK-293T it was 112 µM. Moreover, the concentration for half-maximal inhibition (IC50) with B16-F10 was more than 100 µM.

As to `CCOc1ccc(-c2cc(C(=O)N3CCSCC3)nn2-c2ccc(S(N)(=O)=O)cc2)cc1`, the IC50 in the experiment on A549 is more than 100 µM; in experiment [1], 0.97 µM; in experiment [2], 0.97 µM; in the experiment on HeLa, 21.6 µM; in the experiment on MCF7, 16.5 µM; in the experiment on HEK-293T, 169 µM. In the experiment on B16-F10, this molecule showed a concentration for half-maximal inhibition (IC50) of 32.3 µM.

As to `NS(=O)(=O)c1ccc(-n2nc(C(=O)N3CCOCC3)cc2-c2cccc(Cl)c2)cc1`, the IC50 came out at 24.6 µM with A549; 1.33 µM in experiment [1]; 0.24 µM in experiment [2]; 17.9 µM in the experiment with HeLa; 15.8 µM with MCF7; 114 µM with HEK-293T. Moreover, in the experiment on B16-F10, the half-maximal inhibitory concentration (IC50) was 14.6 µM.

With `NS(=O)(=O)c1ccc(-n2nc(C(=O)OCCN3CCOCC3)cc2-c2ccc(F)cc2)cc1`, the IC50 in the experiment with A549 is more than 100 µM; in experiment [1], 0.84 µM; in experiment [2] it was 0.21 µM; in the experiment with HeLa, more than 100 µM; with MCF7 it was 19.3 µM; with HEK-293T, 146 µM. In the experiment on B16-F10, this molecule gave an IC50 of 18.1 µM.

Regarding `NS(=O)(=O)c1ccc(-n2nc(C(=O)OCCCN3CCOCC3)cc2-c2ccc(Cl)cc2)cc1`, the IC50 in the experiment on A549 is more than 100 µM; in experiment [1], 0.85 µM; in experiment [2] it was 5.47 µM; with HeLa, 21.4 µM; with MCF7 it was 22.1 µM; in the experiment on HEK-293T, 189 µM. The concentration for half-maximal inhibition (IC50) with B16-F10 is 26.8 µM.

Take `COc1cccc(-c2cc(C(=O)N3CCSCC3)nn2-c2ccc(S(N)(=O)=O)cc2)c1`: the IC50 in the experiment with A549 worked out at 16 µM; in experiment [1], 1.19 µM; in experiment [2], 1.95 µM; with HeLa, 20.3 µM; in the experiment on MCF7 it was 17.9 µM; in the experiment on HEK-293T it was 177 µM. This molecule yielded an IC50 with B16-F10 of 13 µM.

Take `CCOc1ccc(-c2cc(C(=O)N3CCOCC3)nn2-c2ccc(S(N)(=O)=O)cc2)cc1`: the IC50 in the experiment on A549 came to 41.7 µM; in experiment [1], 0.95 µM; in experiment [2], 2.99 µM; with HeLa, 27.2 µM; in the experiment on MCF7, 15 µM; in the experiment on HEK-293T, 116 µM. Further, in the experiment on B16-F10, the IC50 is 18.6 µM.

Regarding `NS(=O)(=O)c1ccc(-n2nc(C(=O)OCCN3CCOCC3)cc2-c2ccc(Cl)cc2)cc1`, the IC50 with A549 amounted to 23 µM; in experiment [1], 0.87 µM; in experiment [2], 0.25 µM; in the experiment with HeLa it was 25.4 µM; with MCF7, 25.8 µM; with HEK-293T, 122 µM. Also, the IC50 in the experiment on B16-F10 stood at 22 µM.

`NS(=O)(=O)c1ccc(-n2nc(C(=O)N3CCSCC3)cc2-c2ccc(Br)cc2)cc1`: the IC50 was determined as 17.7 µM in the experiment on A549; 1.21 µM in experiment [1]; 1.28 µM in experiment [2]; 16 µM with HeLa; 14.6 µM in the experiment on MCF7; 197 µM in the experiment on HEK-293T. In the experiment on B16-F10, this molecule registered a 50% inhibitory concentration (IC50) of 12.1 µM.

As to `NS(=O)(=O)c1ccc(-n2nc(C(=O)OCCCN3CCOCC3)cc2-c2ccc(F)cc2)cc1`, the IC50 was more than 100 µM in the experiment with A549; 0.75 µM in experiment [1]; 3.57 µM in experiment [2]; more than 100 µM with HeLa; more than 100 µM with MCF7; more than 300 µM in the experiment with HEK-293T. This molecule displayed an IC50 with B16-F10 of more than 100 µM.

For `COc1ccc(-c2cc(C(=O)N3CCSCC3)nn2-c2ccc(S(N)(=O)=O)cc2)cc1`, the IC50 was 17.2 µM in the experiment on A549; 1.01 µM in experiment [1]; 1.21 µM in experiment [2]; 24.1 µM in the experiment on HeLa; 19.7 µM in the experiment with MCF7; 211 µM with HEK-293T. Also, the IC50 with B16-F10 was 13.2 µM.

As to `NS(=O)(=O)c1ccc(-n2nc(C(=O)N3CCSCC3)cc2-c2cccc(F)c2)cc1`, the IC50 in the experiment with A549 is 14.5 µM; in experiment [1], 1.32 µM; in experiment [2], 0.19 µM; in the experiment on HeLa, 13.2 µM; in the experiment on MCF7 it was 14.4 µM; in the experiment on HEK-293T it was 176 µM. The same molecule displayed a concentration for half-maximal inhibition (IC50) in the experiment on B16-F10 of 10.3 µM.

`NS(=O)(=O)c1ccc(-n2nc(C(=O)O)cc2-c2ccc(C(F)(F)F)cc2)cc1`: the IC50 came to 22.5 µM in the experiment with A549; 26.5 µM in the experiment with HeLa; 24.8 µM in the experiment on MCF7; 190 µM with HEK-293T; 23.8 µM with B16-F10.

Turning to `NS(=O)(=O)c1ccc(-n2nc(C(=O)N3CCOCC3)cc2-c2ccc(F)cc2)cc1`, the IC50 with A549 is 27.5 µM; in experiment [1] it was 0.89 µM; in experiment [2], 0.23 µM; with HeLa, more than 100 µM; in the experiment with MCF7, 20 µM; in the experiment with HEK-293T, 206 µM. Also, the IC50 in the experiment with B16-F10 was found to be 20.5 µM.

As for `CCOc1ccc(-c2cc(C(=O)NCCN3CCOCC3)nn2-c2ccc(S(N)(=O)=O)cc2)cc1`, the IC50 worked out at 16.5 µM with A549; 0.86 µM in experiment [1]; 0.85 µM in experiment [2]; 20.8 µM in the experiment with HeLa; 25.8 µM in the experiment with MCF7; 155 µM with HEK-293T. Also, in the experiment with B16-F10, the IC50 was 24.2 µM.

With `CCOc1ccc(-c2cc(C(=O)OCCN3CCOCC3)nn2-c2ccc(S(N)(=O)=O)cc2)cc1`, the IC50 in the experiment on A549 turned out to be 21.5 µM; in experiment [1], 0.79 µM; in experiment [2], 1.11 µM; with HeLa, 29.8 µM; in the experiment on MCF7, 18.8 µM; with HEK-293T, 116 µM. Besides, in the experiment with B16-F10, inhibition was half-maximal at 20.2 µM (IC50).

In the case of `NS(=O)(=O)c1ccc(-n2nc(C(=O)N3CCOCC3)cc2-c2ccc(Br)cc2)cc1`, the IC50 was 20 µM in the experiment on A549; 0.98 µM in experiment [1]; 0.31 µM in experiment [2]; 22.6 µM in the experiment on HeLa; 17.9 µM in the experiment on MCF7; 160 µM in the experiment with HEK-293T. Moreover, the IC50 in the experiment with B16-F10 was more than 100 µM.

`NS(=O)(=O)c1ccc(-n2nc(C(=O)NCCCN3CCOCC3)cc2-c2ccccc2)cc1`: the IC50 with A549 turned out to be 20.5 µM; in experiment [1] it was 0.93 µM; in experiment [2] it was 0.42 µM; in the experiment with HeLa it was 27.4 µM; in the experiment on MCF7, 18.1 µM; with HEK-293T it was 156 µM. The IC50 in the experiment with B16-F10 is 21.8 µM.
